Assay results taken from ChEMBL document CHEMBL1155099, “Natural products in parallel synthesis: triazole libraries of nonactic acid” (2008).
Activity calls are given as the source filed them.

Legend:
Assay type in all cases: functional, organism-based
Bacillus anthracis = experiment: Antibacterial activity against Bacillus anthracis at 1mM by almar blue dye reduction assay
Bacillus cereus = experiment: Antibacterial activity against Bacillus cereus at 1 mM by almar blue dye reduction assay
Summary of the method: (§1)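 Single-point primary screen at 1 mM using Alamar Blue dye reduction as the growth read-out.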

Bacillus subtilis = experiment: Antibacterial activity against Bacillus subtilis at 1 mM by almar blue dye reduction assay; summary of the method: as §1
Staphylococcus aureus = experiment: Antibacterial activity against Staphylococcus aureus at 1 mM by almar blue dye reduction assay; summary of the method: as §1
Escherichia coli = experiment: Antibacterial activity against Escherichia coli at 1 mM by almar blue dye reduction assay; summary of the method: as §1
Pseudomonas aeruginosa = experiment: Antibacterial activity against Pseudomonas aeruginosa at 1 mM by almar blue dye reduction assay; summary of the method: as §1
Candida albicans = experiment: Antifungal activity against Candida albicans at 1 mM by almar blue dye reduction assay; summary of the method: as §1
Cryptococcus neoformans = experiment: Antifungal activity against Cryptococcus neoformans at 1 mM by almar blue dye reduction assay; summary of the method: as §1
Saccharomyces cerevisiae = experiment: Antifungal activity against Saccharomyces cerevisiae at 1 mM by almar blue dye reduction assay; summary of the method: as §1

Measured: Activity

CCCCCC#Cc1cn([C@H](C)C[C@@H]2CC[C@H]([C@@H](C)C(=O)N3CCCC3)O2)nn1
inactive: all assays above

Cc1cccc(NC(=O)NCC#Cc2cn([C@H](C)CC3CCC([C@@H](C)C(=O)N4CCCC4)O3)nn2)c1 (single isomer, unassigned)
inactive: all assays above

COCC#Cc1cn([C@H](C)C[C@@H]2CC[C@H]([C@@H](C)C(=O)N3CCCC3)O2)nn1
inactive: all assays above

CCN(CC)C(=O)[C@H](C)[C@H]1CC[C@@H](C[C@@H](C)n2cc(C#Cc3ccc(Oc4ccccc4)cc3)nn2)O1
inactive: all assays above

CC(C)NC(=O)[C@H](C)[C@H]1CC[C@@H](C[C@@H](C)n2cc(C#CCN(C)CCc3ccccc3)nn2)O1
inactive: all assays above

C[C@H](C[C@@H]1CC[C@H]([C@@H](C)C(=O)N2CCCC2)O1)n1cc(C#Cc2ccc(-c3ccccc3)cc2)nn1
inactive: all assays above

CCN(CC)C(=O)[C@H](C)[C@H]1CC[C@@H](C[C@@H](C)n2cc(C#Cc3ccc(C(F)(F)F)cc3)nn2)O1
inactive: all assays above

CCN(CC)C(=O)[C@H](C)[C@H]1CC[C@@H](C[C@@H](C)n2cc(C#CC3=CCCCC3)nn2)O1
inactive: all assays above

CCN(CC)C(=O)[C@H](C)[C@H]1CC[C@@H](C[C@@H](C)n2cc(C#CCOc3cccc(-c4ccccc4)c3)nn2)O1
inactive: all assays above

C[C@H](CC1CCC([C@@H](C)C(=O)N2CCN(CC3CCCO3)CC2)O1)n1cc(C#CCNC(=O)OCc2ccccc2)nn1 (single isomer, unassigned)
inactive: all assays above

COc1ccc(OCC#Cc2cn([C@H](C)C[C@@H]3CC[C@H]([C@@H](C)C(=O)N4CCN(CC5CCCO5)CC4)O3)nn2)cc1 (some centres not stated)
inactive: all assays above

C[C@H](C[C@@H]1CC[C@H]([C@@H](C)C(=O)N(C)Cc2ccccc2)O1)n1cc(C#Cc2ccc(-c3ccccc3)cc2)nn1
inactive: all assays above

CCN(CC)C(=O)[C@H](C)C1CCC(C[C@@H](C)n2cc(C#CCOC(=O)Nc3cccc(C)c3)nn2)O1 (single isomer, unassigned)
inactive: all assays above

C[C@H](C[C@@H]1CC[C@H]([C@@H](C)C(=O)N2CCCC2)O1)n1cc(C#CCOc2ccccc2)nn1
inactive: all assays above

COc1cccc(OCC#Cc2cn([C@H](C)C[C@@H]3CC[C@H]([C@@H](C)C(=O)NC(C)C)O3)nn2)c1OC
inactive: all assays above

CCC(=O)OCC#Cc1cn([C@H](C)CC2CCC([C@@H](C)C(=O)N(CC)CC)O2)nn1 (single isomer, unassigned)
inactive: all assays above

CCN(CC)C(=O)[C@H](C)[C@H]1CC[C@@H](C[C@@H](C)n2cc(C#CCNCCOC)nn2)O1
inactive: all assays above

C[C@H](C[C@@H]1CC[C@H]([C@@H](C)C(=O)N(C)Cc2ccccc2)O1)n1cc(C#Cc2cccc3ccccc23)nn1
inactive: all assays above
